38 sequences from the array DNA melting data of Ke et al. (doi:10.1101/2024.01.08.574731) can be followed below.

Series [1] is described as follows: folding enthalpy; higher = less favourable; fluorescence melt of hairpins on a sequencing array, two-state fit. To be noted: sodium 0.088 M. The essentials:
(§1)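 Two-state fits, bootstrapped, provided melting temperature and folding enthalpy from Cy3 fluorescence normalised to pre-quench Cy3 and to control constructs. Library hairpins with annealed Cy3 and quencher oligos were imaged on a sequenced MiSeq flow cell in 50 mM Na-HEPES pH 8.0, 25 mM NaCl, at 2.5 °C intervals up to 60 °C. Four replicates were combined with inverse-variance weighting. A 9.35 °C upward shift was applied to fitted temperatures to match UV melts.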

A short description of series [2]: melting temperature; fluorescence melt of hairpins on a sequencing array, two-state fit, raised by 9.35 °C to match UV melts. As to conditions: sodium 0.088 M. A digest of the protocol: as §1

On to GATCGGTGAACCGATC ((((((....)))))), for which the folding enthalpy in series [1] was -43.4 kcal/mol. In addition, in series [2], the Tm came to 61 °C.

Consider GATCGGTGATCCGATC ((((((....)))))), for which the folding enthalpy in series [1] is -41.2 kcal/mol. Besides, the Tm in series [2] is 56.8 °C.

On to GATCGGTGTCCCGATC ((((((....)))))), for which the folding enthalpy in series [1] was -38.3 kcal/mol. Moreover, the Tm in series [2] stood at 58.4 °C.

Consider GATCGGTTACCCGATC ((((((....)))))), for which, in series [1], the folding enthalpy was -41.4 kcal/mol. In series [2], the Tm turned out to be 57.3 °C.

On to GATCGGTTAGCCGATC ((((((....)))))), for which the folding enthalpy in series [1] was -46.4 kcal/mol. In addition, the Tm in series [2] was 58.6 °C.

Turning to GATCGGTTTGCCGATC ((((((....)))))), the folding enthalpy in series [1] is -47.9 kcal/mol. Also, the Tm in series [2] was determined as 61.6 °C.

As for GATCGTAAACACGATC ((((((....)))))), the folding enthalpy in series [1] is -36.9 kcal/mol. Moreover, the Tm in series [2] amounted to 52 °C.

Regarding GATCGTAACACGATC ((((((...)))))), the folding enthalpy in series [1] was -37.4 kcal/mol. In addition, the Tm in series [2] was found to be 57.5 °C.

Consider GATCGTAACGACGATC ((((((....)))))), for which the folding enthalpy in series [1] is -34.8 kcal/mol. Moreover, in series [2], the Tm was 54.9 °C.

Regarding GATCGTAACTACGATC ((((((....)))))), in series [1], the folding enthalpy was -41.6 kcal/mol. In addition, the Tm in series [2] stood at 56 °C.

As for GATCGTACAAACGATC ((((((....)))))), in series [1], the folding enthalpy was -40.2 kcal/mol. Further, in series [2], the Tm was determined as 52.6 °C.

With GATCGTACTAACGATC ((((((....)))))), the folding enthalpy in series [1] is -39.1 kcal/mol. For the same sequence, the Tm in series [2] was determined as 54.8 °C.

As to GATCGTAGACACGATC ((((((....)))))), the folding enthalpy in series [1] is -39.8 kcal/mol. The Tm in series [2] came to 54.2 °C.

Turning to GATCGTAGATACGATC ((((((....)))))), the folding enthalpy in series [1] was -32.3 kcal/mol. The Tm in series [2] was determined as 55.1 °C.

Take GATCGTAGCACGATC ((((((...)))))): the folding enthalpy in series [1] is -34.8 kcal/mol. For the same sequence, the Tm in series [2] was 56.5 °C.

Take GATCGTAGGAACGATC ((((((....)))))): in series [1], the folding enthalpy was -30.9 kcal/mol. In addition, the Tm in series [2] worked out at 52.4 °C.

For GATCGTAGGCACGATC ((((((....)))))), the folding enthalpy in series [1] is -37 kcal/mol. For the same sequence, the Tm in series [2] was 54.2 °C.

On to GATCGTAGGGACGATC ((((((....)))))), for which the folding enthalpy in series [1] was -31.6 kcal/mol. The Tm in series [2] is 56 °C.

Consider GATCGTAGTACGATC ((((((...)))))), for which the folding enthalpy in series [1] is -29.6 kcal/mol. Moreover, in series [2], the Tm was found to be 54.7 °C.

GATCGTCAAACGATC ((((((...)))))): the folding enthalpy in series [1] was -31.7 kcal/mol. The Tm in series [2] was 52.1 °C.

Turning to GATCGTCAACACGATC ((((((....)))))), in series [1], the folding enthalpy was -32.9 kcal/mol. In addition, the Tm in series [2] stood at 51.5 °C.

As to GATCGTCATAACGATC ((((((....)))))), the folding enthalpy in series [1] is -38.8 kcal/mol. In series [2], the Tm stood at 55 °C.

With GATCGTCCAAACGATC ((((((....)))))), in series [1], the folding enthalpy is -42.7 kcal/mol. Also, the Tm in series [2] worked out at 55.2 °C.

Take GATCGTCCCGACGATC ((((((....)))))): in series [1], the folding enthalpy was -43.2 kcal/mol. In addition, the Tm in series [2] is 59.8 °C.

Consider GATCGTCCTAACGATC ((((((....)))))), for which the folding enthalpy in series [1] is -40.4 kcal/mol. Besides, in series [2], the Tm is 55.5 °C.

As to GATCGTCCTTACGATC ((((((....)))))), in series [1], the folding enthalpy is -40.7 kcal/mol. Also, in series [2], the Tm turned out to be 53.8 °C.

As to GATCGTCTAGACGATC ((((((....)))))), in series [1], the folding enthalpy was -37.2 kcal/mol. In series [2], the Tm amounted to 59.7 °C.

Consider GATCGTCTGAACGATC ((((((....)))))), for which, in series [1], the folding enthalpy is -39.6 kcal/mol. In series [2], the Tm was determined as 55.6 °C.

On to GATCGTGAAGACGATC ((((((....)))))), for which, in series [1], the folding enthalpy was -31.5 kcal/mol. Also, in series [2], the Tm was determined as 57 °C.

In the case of GATCGTGACCACGATC ((((((....)))))), in series [1], the folding enthalpy was -38.7 kcal/mol. The Tm in series [2] worked out at 61.3 °C.

In the case of GATCGTGACTACGATC ((((((....)))))), in series [1], the folding enthalpy is -43.8 kcal/mol. Moreover, in series [2], the Tm worked out at 61.2 °C.

Take GATCGTGAGACGATC ((((((...)))))): the folding enthalpy in series [1] was -33.8 kcal/mol. Also, the Tm in series [2] turned out to be 54 °C.

GATCGTGAGGACGATC ((((((....)))))): the folding enthalpy in series [1] is -34.1 kcal/mol. In addition, in series [2], the Tm stood at 53.5 °C.

GATCGTGATCACGATC ((((((....)))))): the folding enthalpy in series [1] is -53 kcal/mol. Further, the Tm in series [2] turned out to be 58.2 °C.

Take GATCGTGCAACGATC ((((((...)))))): the folding enthalpy in series [1] is -41 kcal/mol. For the same sequence, the Tm in series [2] was found to be 67.8 °C.

GATCGTGCCAACGATC ((((((....)))))): the folding enthalpy in series [1] is -29.7 kcal/mol. The Tm in series [2] was determined as 66.6 °C.

Turning to GATCGTGCGCACGATC ((((((....)))))), the folding enthalpy in series [1] was -51.2 kcal/mol. Also, in series [2], the Tm was found to be 64.6 °C.

Regarding GATCGTGGAAACGATC ((((((....)))))), in series [1], the folding enthalpy was -32.5 kcal/mol. The Tm in series [2] came out at 61 °C.
